# ChEMBL document CHEMBL2157903, “2-Arylbenzofuran-based molecules as multipotent Alzheimer's disease modifying agents” (Eur J Med Chem, 2012)
# How the values were obtained:
# [1] = target: Cholinesterase (Homo sapiens, UniProt P06276); assay: Inhibition of human serum BuChE using butyrylthiocholine iodide as substrate preincubated for 20 mins prior to substrate addition by Ellman's method
# In short: (§1)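 Ellman method with acetylthiocholine iodide (AChE) or butyrylthiocholine iodide (BuChE) as substrate. Enzyme and inhibitor preincubated 20 min at 37 °C before substrate addition. Blanks without enzyme corrected for non-enzymatic hydrolysis. Five inhibitor concentrations giving 20-80% inhibition. IC50 from linear regression of % inhibition vs log final concentration. Mean of two or three independent measurements, each in triplicate.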
# [2] = target: Acetylcholinesterase (Homo sapiens, UniProt P22303); assay: Inhibition of human recombinant AChE using acetylthiocholine iodide as substrate preincubated for 20 mins prior to substrate addition by Ellman's method; settings: read-out: IC50; in short: as §1
# [3] = Induction of amyloid beta (25 to 35) fibril formation at 10 uM incubated up to 6 hrs by UV-Vis spectrophotometry
# In short: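 Aβ25-35, sonicated 1 min, was mixed in 10 mM phosphate buffer (pH 7.2) with compound added in MeOH, on ice. Polymerization was followed by UV-visible spectroscopy at 190–380 nm over 0–6 h. Compound-alone spectra were subtracted, and peptide-alone and curcumin controls were run in parallel. IC50 (0.1–50 range) came from a sigmoidal least-squares fit. At least three independent runs.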
# [4] = target: T1, Cannabinoid receptor 1 (Homo sapiens, UniProt P21554); assay: Displacement of [3H]CP-55940 from human recombinant CB1 receptor expressed in HEK293 cells after 90 mins; assay type: cell-based
# In short: (§2)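 Membranes from HEK-293 cells stably expressing human recombinant CB1 (Bmax 2.5 pmol/mg) or CB2 (Bmax 4.7 pmol/mg). Incubated with [3H]-CP-55,940 (CB1 0.14 nM, Kd 0.18 nM; CB2 0.084 nM, Kd 0.31 nM) and increasing compound concentrations for 90 min at 30 °C. Non-specific binding defined with 10 […] 55212-2. IC50 by non-linear regression, converted to Ki by Cheng-Prusoff. Means of at least n = 3.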
# [5] = target: T1, Cannabinoid receptor 1; assay: Displacement of [3H]CP-55940 from human recombinant CB1 receptor expressed in HEK293 cells at 10 uM after 90 mins; assay type: cell-based
# In short: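 Membranes from HEK-293 cells stably expressing human recombinant CB1 or CB2 were incubated with [³H]-CP-55,940 (0.14 nM for CB1; 0.084 nM for CB2) plus test compound for 90 min at 30 °C. Non-specific binding was defined with WIN 55212-2. Percent displacement of bound radioligand at the maximum tested concentration is reported. At least n = 3 experiments.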
# [6] = target: T2, Cannabinoid receptor 2 (Homo sapiens, UniProt P34972); assay: Displacement of [3H]CP-55940 from human recombinant CB2 receptor expressed in HEK293 cells after 90 mins; assay type: cell-based; in short: as §2
# [7] = target: T2, Cannabinoid receptor 2; assay: Displacement of [3H]CP-55940 from human recombinant CB2 receptor expressed in HEK293 cells at 10 uM after 90 mins; assay type: cell-based
# T1 sequence (P21554 whole entry): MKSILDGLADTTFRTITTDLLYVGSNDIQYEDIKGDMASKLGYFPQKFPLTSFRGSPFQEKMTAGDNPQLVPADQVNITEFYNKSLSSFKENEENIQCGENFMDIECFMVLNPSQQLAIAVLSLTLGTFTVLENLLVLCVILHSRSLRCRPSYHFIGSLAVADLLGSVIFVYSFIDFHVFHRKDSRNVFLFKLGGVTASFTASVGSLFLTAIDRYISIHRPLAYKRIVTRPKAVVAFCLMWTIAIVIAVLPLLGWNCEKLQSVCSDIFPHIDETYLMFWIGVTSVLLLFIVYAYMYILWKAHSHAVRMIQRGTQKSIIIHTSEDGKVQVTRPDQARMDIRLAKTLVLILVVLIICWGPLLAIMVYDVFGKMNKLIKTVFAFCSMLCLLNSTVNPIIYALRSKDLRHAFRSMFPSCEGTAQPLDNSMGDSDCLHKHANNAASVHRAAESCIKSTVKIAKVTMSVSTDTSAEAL
# T2 sequence (P34972 whole entry): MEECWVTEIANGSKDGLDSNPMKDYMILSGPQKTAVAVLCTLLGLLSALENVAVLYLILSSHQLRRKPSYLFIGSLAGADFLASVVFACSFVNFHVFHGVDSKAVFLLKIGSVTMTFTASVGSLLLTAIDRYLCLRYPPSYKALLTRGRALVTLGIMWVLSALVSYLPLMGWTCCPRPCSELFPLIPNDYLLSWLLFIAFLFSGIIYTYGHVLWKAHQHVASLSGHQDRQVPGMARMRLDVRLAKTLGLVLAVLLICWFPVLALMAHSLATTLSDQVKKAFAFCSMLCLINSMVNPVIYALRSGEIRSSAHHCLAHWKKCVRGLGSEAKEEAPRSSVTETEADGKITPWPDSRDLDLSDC
# Sequence of Acetylcholinesterase (P22303 whole entry): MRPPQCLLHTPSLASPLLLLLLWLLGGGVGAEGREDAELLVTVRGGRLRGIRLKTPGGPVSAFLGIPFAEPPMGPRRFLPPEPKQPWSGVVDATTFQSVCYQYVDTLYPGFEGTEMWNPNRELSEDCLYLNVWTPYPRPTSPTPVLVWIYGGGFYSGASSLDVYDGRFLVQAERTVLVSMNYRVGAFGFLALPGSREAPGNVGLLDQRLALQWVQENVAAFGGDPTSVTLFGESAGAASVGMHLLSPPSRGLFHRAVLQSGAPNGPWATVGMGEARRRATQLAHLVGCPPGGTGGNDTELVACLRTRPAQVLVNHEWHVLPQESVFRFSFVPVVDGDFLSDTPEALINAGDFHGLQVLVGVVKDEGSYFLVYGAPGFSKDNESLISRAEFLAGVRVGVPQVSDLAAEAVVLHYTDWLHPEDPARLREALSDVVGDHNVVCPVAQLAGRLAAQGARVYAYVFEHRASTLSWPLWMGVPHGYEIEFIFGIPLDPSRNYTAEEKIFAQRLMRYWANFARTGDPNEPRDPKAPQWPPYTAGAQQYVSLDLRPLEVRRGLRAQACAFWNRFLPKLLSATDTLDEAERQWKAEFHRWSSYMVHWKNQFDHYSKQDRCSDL
# Sequence of Cholinesterase (P06276 whole entry): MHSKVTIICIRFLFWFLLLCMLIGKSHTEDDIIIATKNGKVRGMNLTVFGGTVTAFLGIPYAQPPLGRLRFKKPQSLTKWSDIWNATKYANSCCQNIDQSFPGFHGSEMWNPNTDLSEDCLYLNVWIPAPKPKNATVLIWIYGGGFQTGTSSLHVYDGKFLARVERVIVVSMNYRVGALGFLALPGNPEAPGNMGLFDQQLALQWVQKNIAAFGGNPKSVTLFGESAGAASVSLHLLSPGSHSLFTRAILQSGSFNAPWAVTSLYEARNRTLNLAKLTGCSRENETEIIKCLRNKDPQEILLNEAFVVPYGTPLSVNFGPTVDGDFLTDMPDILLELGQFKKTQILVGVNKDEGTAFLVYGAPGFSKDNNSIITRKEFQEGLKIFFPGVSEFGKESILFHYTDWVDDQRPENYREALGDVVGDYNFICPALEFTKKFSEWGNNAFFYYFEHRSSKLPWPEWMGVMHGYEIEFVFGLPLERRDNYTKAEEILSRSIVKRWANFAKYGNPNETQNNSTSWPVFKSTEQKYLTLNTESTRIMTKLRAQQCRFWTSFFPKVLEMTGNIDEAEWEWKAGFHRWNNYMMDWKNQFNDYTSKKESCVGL
compound,measurement,setting,value
CN(CCCCCCCOc1ccc(-c2oc3ccccc3c2C(=O)c2c3ccccc3cc3ccccc23)cc1)Cc1ccccc1,IC50,[1],81.2 µM
same,IC50,[2],67.7 µM
same,Activity,[3],Toxic
same,EC50,[4],> 10 µM
same,Ki,[4],> 10 µM
same,Activity,[5],30.3%
same,EC50,[6],> 10 µM
same,Ki,[6],> 10 µM
same,Activity,[7],9.87%
